Results on 5 compounds are retold here after ChEMBL document CHEMBL3739400, “Penicyclones A-E, Antibacterial Polyketides from the Deep-Sea-Derived Fungus Penicillium sp. F23-2” (J Nat Prod, 2015).

pIC50: −log10 of the molar value. In brackets after ≈: the same amount, converted by molar mass.

Experiment [1] relates to Staphylococcus aureus. As to the kind of experiment: Antibacterial activity against Staphylococcus aureus ATCC 6538 assessed as growth inhibition after 24 hrs by broth microdilution method. Type of experiment: functional. To be noted: ATCC 6538, 24 h. The essentials:
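Broth microdilution assay against Staphylococcus aureus, with penicillin G as the positive control.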

Experiment [2] has as its system A549. As to the kind of experiment: Cytotoxicity against human A549 cells assessed as reduction in cell viability by sulforhodamine B assay. It is filed as functional, cell-based.
Experiment [3] in a line: Cytotoxicity against human HCT116 cells assessed as reduction in cell viability by sulforhodamine B assay. It is filed as functional, cell-based. To be noted: HCT-116. Background: The SRB assay estimates cell density from bound dye.
Experiment [4] concerns HeLa. As to the kind of experiment: Cytotoxicity against human HeLa cells assessed as reduction in cell viability by MTT assay. Type of experiment: functional, cell-based. The essentials:
(§1)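 Cytotoxicity was measured by MTT assay on HeLa (human cervical cancer) and BEL-7402 (human hepatocellular carcinoma) cell lines, with doxorubicin as the positive control.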
On the technique in general: Tetrazolium dyes change colour on reduction, which living cells bring about.

The subject of experiment [5] is HEK293. As to the kind of experiment: Cytotoxicity against HEK293 cells assessed as reduction in cell viability by sulforhodamine B assay. Type of experiment: cell-based. The settings on record: Homo sapiens.
Experiment [6] in a line: Cytotoxicity against human Bel7402 cells assessed as reduction in cell viability by MTT assay. It is filed as functional, cell-based. To be noted: Bel-7402. Summed up: as §1

In general, MIC refers to the smallest concentration in the dilution series that meets the test's criterion for growth inhibition. As usually defined, the pIC50 is the negative decadic logarithm of the IC50, by convention in mol/L. Regarding `COC(=O)[C@H](C)CC[C@@]1(O)C(=O)C=C(C)[C@@H](O)[C@H]1O`, the minimum inhibitory concentration (MIC) in experiment [1] amounted to 0.9 µg/mL (≈ 3.31 µM). The pIC50 in experiment [2], in experiment [3], in experiment [4], in experiment [5] and in experiment [6] was less than 4.30 each time.

As for `CC1=CC(=O)[C@](O)(CC[C@@H](C)C(=O)O)[C@H](O)[C@@H]1O`, the minimal inhibitory concentration (MIC) in experiment [1] was determined as 1 µg/mL (≈ 3.87 µM). Further, the pIC50 in experiment [2], in experiment [3], in experiment [4], in experiment [5] and in experiment [6] was less than 4.30 in each case.

As for `CC1=CC(=O)[C@]2(C/C=C(\C)CCC(=O)O)O[C@@H]2[C@@H]1O`, in experiment [1], the MIC was found to be 0.5 µg/mL (≈ 1.88 µM). Further, the negative-log IC50 (pIC50) in experiment [2], in experiment [3], in experiment [4], in experiment [5] and in experiment [6] was less than 4.30 each time.

Regarding `CC1=CC(=O)[C@]2(CC/C(C)=C/CC(=O)O)O[C@@H]2[C@@H]1O`, the MIC in experiment [1] worked out at 0.8 µg/mL (≈ 3 µM). Also, the pIC50 in experiment [2], in experiment [3], in experiment [4], in experiment [5] and in experiment [6] was less than 4.30 in each case.

Regarding `CC1=CC(=O)[C@]2(CC[C@@H](C)C(=O)O2)[C@H](O)[C@@H]1O`, the MIC in experiment [1] was found to be 0.3 µg/mL (≈ 1.25 µM). In addition, the negative-log IC50 (pIC50) in experiment [2], in experiment [3], in experiment [4], in experiment [5] and in experiment [6] was less than 4.30 throughout.
